Activity calls are given as the source filed them. No cut-off for these calls is given here.
How the values were obtained:
A2780 [1] = assay: Cytotoxicity against human A2780 cells after 96 hrs by SRB assay; type: functional, cell-based; conditions: A2780, 96 h
How it was run: (§1)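 Monolayer cells grown in RPMI 1640 with 10% heat-inactivated FBS and penicillin/streptomycin at 37 °C, 5% CO2. Cells were seeded and, after 24 h, exposed to serial dilutions (0–30 µM; DMSO or DMF ≤0.5% final) for 96 h. They were then fixed with 10% TCA at 4 °C, stained with 0.4% SRB and dissolved in 10 mM Tris, with absorbance read at 570 nm. IC50 comes from semi-log dose–response curves of survival versus untreated controls, from ≥3 independent experiments.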

[2] = Cytotoxicity against human Liposarcoma cells after 96 hrs by SRB assay; type: functional, cell-based; how it was run: as §1
A-431 = assay: Cytotoxicity against human A431 cells after 96 hrs by SRB assay; type: functional, cell-based; conditions: A-431, 96 h; how it was run: as §1
HCT-116 = assay: Cytotoxicity against human HCT116 cells after 96 hrs by SRB assay; type: functional, cell-based; conditions: HCT-116, 96 h; how it was run: as §1
[3] = Cytotoxicity against human 518A2 cells after 96 hrs by SRB assay; type: functional, cell-based; conditions: 518A2, 96 h; how it was run: as §1
8505C [4] = assay: Cytotoxicity against human 8505C cells after 96 hrs by SRB assay; type: functional, cell-based; how it was run: as §1
A549 [5] = assay: Cytotoxicity against human A549 cells after 96 hrs by SRB assay; type: functional, cell-based; conditions: A549, 96 h; how it was run: as §1
HCT-8 = assay: Cytotoxicity against human HCT8 cells after 96 hrs by SRB assay; type: functional, cell-based; conditions: HCT-8, 96 h; how it was run: as §1
FaDu [6] = assay: Cytotoxicity against human FADU cells after 96 hrs by SRB assay; type: functional, cell-based; how it was run: as §1
[7] = Cytotoxicity against human A253 cells after 96 hrs by SRB assay; type: functional, cell-based; conditions: A253, 96 h; how it was run: as §1
MCF7 = assay: Cytotoxicity against human MCF7 cells after 96 hrs by SRB assay; type: functional, cell-based; conditions: MCF7, 96 h; how it was run: as §1
SW-1736 [8] = assay: Cytotoxicity against human SW1736 cells after 96 hrs by SRB assay; type: functional, cell-based; conditions: SW-1736, 96 h; how it was run: as §1
DLD-1 [9] = assay: Cytotoxicity against human DLD1 cells after 96 hrs by SRB assay; type: functional, cell-based; conditions: DLD-1, 96 h; how it was run: as §1
SW480 [10] = assay: Cytotoxicity against human SW480 cells after 96 hrs by SRB assay; type: functional, cell-based; conditions: SW480, 96 h; how it was run: as §1
HT-29 [11] = assay: Growth inhibition of human HT-29 cells at 30 uM after 96 hrs by SRB assay; type: functional, cell-based
How it was run: (§2)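 Same SRB set-up: RPMI 1640 with 10% FBS at 37 °C, 5% CO2, and a 96 h exposure starting 24 h after seeding (DMSO or DMF ≤0.5% final). Percent viable cells relative to untreated controls is read at 30 µM, the top concentration of the 0–30 µM dilution series. Cells were fixed with TCA, stained with SRB and read at 570 nm; ≥3 independent experiments.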

HT-29 [12] = assay: Cytotoxicity against human HT-29 cells after 96 hrs by SRB assay; type: functional, cell-based; conditions: HT-29, 96 h; how it was run: as §1
SW-1736 [13] = assay: Growth inhibition of human SW1736 cells at 30 uM after 96 hrs by SRB assay; type: functional, cell-based; how it was run: as §2
518A2 = assay: Growth inhibition of human 518A2 cells at 30 uM after 96 hrs by SRB assay; type: functional, cell-based; how it was run: as §2
A2780 [14] = assay: Growth inhibition of human A2780 cells at 30 uM after 96 hrs by SRB assay; type: functional, cell-based; how it was run: as §2
DLD-1 [15] = assay: Growth inhibition of human DLD1 cells at 30 uM after 96 hrs by SRB assay; type: functional, cell-based; how it was run: as §2
FaDu [16] = assay: Growth inhibition of human FADU cells at 30 uM after 96 hrs by SRB assay; type: functional, cell-based; how it was run: as §2
A549 [17] = assay: Growth inhibition of human A549 cells at 30 uM after 96 hrs by SRB assay; type: functional, cell-based; how it was run: as §2
SW480 [18] = assay: Growth inhibition of human SW480 cells at 30 uM after 96 hrs by SRB assay; type: functional, cell-based; how it was run: as §2
Homo sapiens = organism: Homo sapiens; assay: Growth inhibition of human Liposarcoma cells at 30 uM after 96 hrs by SRB assay; type: functional; how it was run: as §2
8505C [19] = assay: Growth inhibition of human 8505C cells at 30 uM after 96 hrs by SRB assay; type: functional, cell-based; how it was run: as §2

Row | SMILES | IC50 (A2780 [1]) [µM] | IC50 [2] [µM] | IC50 (A-431) [µM] | IC50 (HCT-116) [µM] | IC50 [3] [µM] | IC50 (8505C [4]) [µM] | IC50 (A549 [5]) [µM] | IC50 (HCT-8) [µM] | IC50 (FaDu [6]) [µM] | IC50 [7] [µM] | IC50 (MCF7) [µM] | IC50 (SW-1736 [8]) [µM] | IC50 (DLD-1 [9]) [µM] | IC50 (SW480 [10]) [µM] | IC50 (HT-29 [12]) [µM] | further results
1 | C=C(C)[C@@H]1CC[C@]2([C@H](O)[C@H]3CCOC3=O)CC[C@]3(C)[C@H](CC[C@@H]4[C@@]5(C)CC[C@H](OC(C)=O)C(C)(C)[C@@H]5CC[C@]43C)[C@@H]12 | 12.4 | 17.4 | 11.7 | 10.7 | 17.9 | 22.2 | 21.1 | 8.3 | 17.5 | 16.8 | 11.7 | 18.5 | 17.4 | 16.4 | – | growth inhibition (GI) (HT-29 [11]): inactive
2 | C=C(C)[C@@H]1CC[C@]2(C(=O)[C@H]3CCOC3=O)CC[C@]3(C)[C@H](CC[C@@H]4[C@@]5(C)CC[C@H](OC(C)=O)C(C)(C)[C@@H]5CC[C@]43C)[C@@H]12 (mixture of isomers) | 6.4 | 10 | 7.3 | 6.2 | 9.5 | 9.2 | 5.5 | 7.8 | 5.8 | 7 | 7.7 | 6.2 | 9.5 | 9.6 | 14.8 | –
3 | C=C(C)[C@@H]1CC[C@]2([C@H]3CO3)CC[C@]3(C)[C@H](CC[C@@H]4[C@@]5(C)CC[C@H](O)C(C)(C)[C@@H]5CC[C@]43C)[C@@H]12 | – | 24.7 | 23.5 | 20.3 | – | 24.3 | – | 24.6 | – | 20.1 | 28.6 | – | – | 16.8 | 18.2 | growth inhibition (GI) (SW-1736 [13]): inactive; growth inhibition (GI) (518A2): inactive; growth inhibition (GI) (A2780 [14]): inactive; growth inhibition (GI) (DLD-1 [15]): inactive; growth inhibition (GI) (FaDu [16]): inactive; growth inhibition (GI) (A549 [17]): inactive
4 | C=C(C)[C@@H]1CC[C@]2([C@H](O)CC(=O)CC(=O)OCC)CC[C@]3(C)[C@H](CC[C@@H]4[C@@]5(C)CC[C@H](OC)C(C)(C)[C@@H]5CC[C@]43C)[C@@H]12 | 12.1 | 17.8 | 20.7 | 14.6 | 19.4 | 17.6 | 14.6 | 12.5 | 16.2 | 17 | 20.7 | 13.8 | 14 | 15.3 | 16.8 | –
5 | CCOC(=O)CC(=O)C[C@H]1O[C@@H]2[C@@H]3[C@H]4CC[C@@H]5[C@@]6(C)CC[C@H](OC(C)=O)C(C)(C)[C@@H]6CC[C@@]5(C)[C@]4(C)CC[C@@]31CCC2(C)C | 4.7 | 10.5 | 9.8 | 7 | 10.4 | 8.9 | 5.2 | 6.1 | 7 | 10.9 | 9.2 | 11.3 | 7.2 | 5.8 | 13.2 | –
6 | C=C(C)[C@@H]1CC[C@]2(C(=O)CC(=O)OCC)CC[C@]3(C)[C@H](CC[C@@H]4[C@@]5(C)CC[C@H](OC(C)=O)C(C)(C)[C@@H]5CC[C@]43C)[C@@H]12 | 1.8 | 2.2 | 2.6 | 2.4 | 2.5 | 2.3 | 2.2 | 3 | 3 | 2.2 | 6.8 | 2.3 | 3.9 | 2.2 | 12 | –
7 | C=C(C)[C@@H]1CC[C@]2([C@@H]3CO3)CC[C@]3(C)[C@H](CC[C@@H]4[C@@]5(C)CC[C@H](O)C(C)(C)[C@@H]5CC[C@]43C)[C@@H]12 | 28.2 | 22.4 | 20.1 | 19.9 | 26.8 | 22.3 | – | 20.6 | – | 18.8 | 23.6 | – | – | 16.2 | 15.4 | growth inhibition (GI) (SW-1736 [13]): inactive; growth inhibition (GI) (DLD-1 [15]): inactive; growth inhibition (GI) (FaDu [16]): inactive; growth inhibition (GI) (A549 [17]): inactive
8 | C=C(C)[C@@H]1CC[C@]2(C(=O)CC(=O)OCC)CC[C@]3(C)[C@H](CC[C@@H]4[C@@]5(C)CC[C@H](OC)C(C)(C)[C@@H]5CC[C@]43C)[C@@H]12 | 4.3 | 6.4 | 3.9 | 3.6 | 6.3 | 7.9 | 5.3 | 4.1 | 6.5 | 7.4 | 4.7 | 7.2 | 7.9 | 5.9 | 4.1 | –
9 | C=C(C)[C@@H]1CC[C@]2([C@H](O)[C@H]3C=CC(=O)O3)CC[C@]3(C)[C@H](CC[C@@H]4[C@@]5(C)CC[C@H](OC(C)=O)C(C)(C)[C@@H]5CC[C@]43C)[C@@H]12 | 8.8 | 15.9 | 8.9 | 8.5 | 16.5 | 17 | 17 | 14.7 | 12.3 | 15.7 | 12.5 | 14.7 | 16.3 | 12.8 | 29.9 | –
10 | C=C(C)[C@@H]1CC[C@]2([C@H](O)CC(=O)CC(=O)OCC)CC[C@]3(C)[C@H](CC[C@@H]4[C@@]5(C)CC[C@H](OC(C)=O)C(C)(C)[C@@H]5CC[C@]43C)[C@@H]12 | 9.1 | 9 | 16.1 | 13 | 11.6 | 9.6 | 16.8 | 11.3 | 10.5 | 10 | 13.9 | 10.6 | 9.3 | 13 | 18.5 | –
11 | C=C(C)[C@@H]1CC[C@]2([C@H](O)CC(=O)OCC)CC[C@]3(C)[C@H](CC[C@@H]4[C@@]5(C)CC[C@H](OC(C)=O)C(C)(C)[C@@H]5CC[C@]43C)[C@@H]12 | 21 | – | 18.7 | 13 | – | – | 28.2 | 16.5 | – | – | 27.3 | 23.5 | – | – | 21.8 | growth inhibition (GI) (SW480 [18]): inactive; growth inhibition (GI) (518A2): inactive; growth inhibition (GI) (Homo sapiens): inactive; growth inhibition (GI) (8505C [19]): inactive; growth inhibition (GI) (DLD-1 [15]): inactive; growth inhibition (GI) (FaDu [16]): inactive
12 | CCOC(=O)C[C@H]1O[C@@H]2[C@@H]3[C@H]4CC[C@@H]5[C@@]6(C)CC[C@H](OC(C)=O)C(C)(C)[C@@H]6CC[C@@]5(C)[C@]4(C)CC[C@@]31CCC2(C)C | 11.9 | – | 22.6 | 9.3 | – | – | 21.9 | 12 | 24.7 | 25.1 | 27.1 | 25.9 | – | 17.3 | 16.7 | growth inhibition (GI) (518A2): inactive; growth inhibition (GI) (Homo sapiens): inactive; growth inhibition (GI) (8505C [19]): inactive; growth inhibition (GI) (DLD-1 [15]): inactive
13 | C=C(C)[C@@H]1CC[C@]2(C(=O)O)CC[C@]3(C)[C@H](CC[C@@H]4[C@@]5(C)CC[C@H](O)C(C)(C)[C@@H]5CC[C@]43C)[C@@H]12 [BETULINIC ACID] | – | 9.7 | – | – | – | – | – | – | – | – | – | – | – | – | – | –
14 | C=C(C)[C@@H]1CC[C@]2([C@@H]3O[C@H]3C(=O)N(CC)CC)CC[C@]3(C)[C@H](CC[C@@H]4[C@@]5(C)CC[C@H](OC(C)=O)C(C)(C)[C@@H]5CC[C@]43C)[C@@H]12 | 4.7 | 7.7 | 4.3 | 2.3 | 7 | 8.3 | 5.6 | 2.7 | 5.9 | 3.5 | 4.6 | 2.7 | 7.9 | 6 | 9.6 | –
